According to ChEMBL document CHEMBL4513216, “Probing the Open Global Health Chemical Diversity Library for Multistage-Active Starting Points for Next-Generation Antimalarials” (ACS Infect Dis, 2020):

Test: Toxicity liver stage against HepG2, at 10uM
Type: cell-based
Design: test concentration 10 uM, cell line HepG2-A16-CD81EGFP
Conditions: human, HepG2-A16-CD81EGFP cells; read-out: INHIBITION
Procedure, shortened: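 Uninfected HepG2-A16-CD81EGFP cells, 3 × 10^3 per well, 1536-well, plated on prespotted compound at 10 μM final, parasite-free screening media added to match infected plates; puromycin 10 μM positive, DMSO 0.5% negative; run in parallel with 48 h PbLuc assay at 37 °C, 5% CO2; viability by CellTiter-Glo luminescence, normalized to controls.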
Work on `CC(=O)N1CC2(CCN(C(=O)c3ccc4c(c3)OCCO4)CC2)C1` yielded a cytotoxicity at 10 µM of -11.8%. Work on `CC(=O)N1CCOCC2(CCCNC2)C1` (configuration not stated) yielded a cytotoxicity at 10 µM of 0.081%. For `CNc1nc2c(s1)C(c1ccc(F)cc1Cl)CC(=O)N2` (configuration not stated), the cytotoxicity at 10 µM was 4.12%. In the case of `CO[C@H]1CCN(c2ncccn2)[C@H]1Cc1ccccc1`, the cytotoxicity at 10 µM is reported as -12.9%. In the case of `O=C1CCOC[C@]2(CN(Cc3ccccc3)C[C@H]2c2cccc(F)c2)N1`, the cytotoxicity at 10 µM is reported as -0.0186%. Work on `COc1ccc(C2CN(c3nc(C)cc(C)n3)CCN2C(C)=O)cc1` (configuration not stated) yielded a cytotoxicity at 10 µM of 2.06%. `NC(=O)c1ccccc1Oc1cnc(C2CCCN2)cn1` (configuration not stated) showed a cytotoxicity at 10 µM of 0.288%. With `O=C(c1cnccn1)N1CCCC(Cc2cncc3ccccc23)C1` (configuration not stated) the cytotoxicity at 10 µM was -31.4%. For `c1ccc(-c2cc(CNCCCN3CCCCC3)c3nnnn3c2)cc1`, the cytotoxicity at 10 µM was -30.6%. `Cc1cc(C(N)=O)nc(C2(C)CCCN2Cc2cnn(C)c2C)n1` (configuration not stated) gave a cytotoxicity at 10 µM of -20.6%. With `Cc1cc(CC(=O)N2CCc3cc(Br)sc3C2)n[nH]1` the cytotoxicity at 10 µM was 10.2%. In the case of `CC(Cn1cccn1)NCc1cccc(C#N)c1` (configuration not stated), the cytotoxicity at 10 µM is reported as 5.19%. Molecule `CCC(CC)(CN)NC(C)c1ccccc1` (configuration not stated) has a cytotoxicity at 10 µM of 4.02%. In the case of `c1cnc2nc(N3CCc4c(ncn4C4CC4)C3)ccc2n1`, the cytotoxicity at 10 µM is reported as 6.47%. For `COCCCN(C)C(=O)c1nnn(-c2ccccc2Cl)c1C`, the cytotoxicity at 10 µM was 9.38%. For `CC(C)(C)CN(CCC#N)C(=O)c1cccc(CN2CCCC2)c1`, the cytotoxicity at 10 µM was 0.234%. Molecule `O=C(c1cccc(F)c1)N(CCCO)S(=O)(=O)c1cccs1` has a cytotoxicity at 10 µM of 3.51%. `CN(C1CCCCC1)S(=O)(=O)N1CCN(Cc2ccon2)CC1` showed a cytotoxicity at 10 µM of 6.75%. Work on `O=C(Cn1ccc(-c2ccccc2)n1)N1CCN(C(=O)C2CC2)CC1` yielded a cytotoxicity at 10 µM of -6.58%. Molecule `Cc1nn(C)c2ncc(NC(=O)N3CCNC(=O)C3)cc12` has a cytotoxicity at 10 µM of -5.81%. `CSC1(CNC(=O)c2ccn(-c3ccccc3F)n2)CCOCC1` gave a cytotoxicity at 10 µM of 0.243%. `O=C(c1cccc(NCc2cccc(F)c2)c1)N1CCC(O)CC1` gave a cytotoxicity at 10 µM of 5.84%. In the case of `O=C(NCC1(c2cccs2)CCCCC1)N1CCOC(CO)C1` (configuration not stated), the cytotoxicity at 10 µM is reported as 0.75%. Molecule `CCCc1csc(-c2ccc(S(C)(=O)=O)cc2)n1` has a cytotoxicity at 10 µM of -2.69%. For `O=C(NCC1CC(=O)N(CCc2ccccc2)C1)c1ccon1` (configuration not stated), the cytotoxicity at 10 µM was -5.22%. In the case of `CC(C)(C)OC(=O)NCC1CCN(C(=O)c2ccccc2O)CC1`, the cytotoxicity at 10 µM is reported as 8.53%. With `Cc1cc(NCCn2cccn2)n2ncnc2n1` the cytotoxicity at 10 µM was -2.27%. Molecule `Cc1nc(C2CCCN(C(=O)c3cnc(C)s3)C2)no1` (configuration not stated) has a cytotoxicity at 10 µM of 4.31%. `COc1cc2c(nn1)CCN(CC(O)COc1ccc(C#N)cc1)C2` (configuration not stated) gave a cytotoxicity at 10 µM of -2.19%. For `CCC(CNS(N)(=O)=O)Oc1ccccc1F` (configuration not stated), the cytotoxicity at 10 µM was 3.01%. Work on `O=C(COc1ccc2c(c1)CCC2)N1CCCC1c1ccc[nH]1` (configuration not stated) yielded a cytotoxicity at 10 µM of 6.54%. `COc1cc(C)c(C(C)Nc2ncc(C(N)=O)cc2Cl)cc1OC` (configuration not stated) showed a cytotoxicity at 10 µM of 2.76%. With `O=C(Nc1ccccc1F)C1CSCN1C(=O)CCc1ccco1` (configuration not stated) the cytotoxicity at 10 µM was -4.31%. Work on `N#Cc1ccc(NCCCOCC2CCOC2)c(F)c1` (configuration not stated) yielded a cytotoxicity at 10 µM of 1.1%. In the case of `O=C(c1cc(Cl)c2c(c1)OCO2)N1CCN(c2nccs2)CC1`, the cytotoxicity at 10 µM is reported as -3.6%. In the case of `Cc1cccc(S(=O)(=O)NCC(C)N2CCN(C)CC2)c1Cl` (configuration not stated), the cytotoxicity at 10 µM is reported as -4.52%. For `CCN1CCN(S(=O)(=O)N2CCC(OC)CC2)[C@H]2CS(=O)(=O)C[C@H]21`, the cytotoxicity at 10 µM was -1.6%. `Cc1nc(CN2CCC(c3cc(N4CCCC4)ncn3)CC2)cs1` gave a cytotoxicity at 10 µM of -159%. Work on `CCC1CN(C(=O)c2ccc(O)c(C)c2)CCN1C(C)C` (configuration not stated) yielded a cytotoxicity at 10 µM of 1.68%. Molecule `O=C(O)C1(Cc2cccc(Cl)c2)CCCN(c2ncnc3[nH]ccc23)C1` (configuration not stated) has a cytotoxicity at 10 µM of 3.63%. With `CC(CCn1cccn1)N1CCC(n2cc(C(C)(C)N)nn2)CC1` (configuration not stated) the cytotoxicity at 10 µM was -4.78%. In the case of `COc1nccc(N2CC[C@H](N3CCOCC3)[C@H](CCCO)C2)c1C#N`, the cytotoxicity at 10 µM is reported as -148%. For `COc1cc(F)c(CN2CC[C@@](O)(C3CC3)[C@H](C)C2)cc1OC`, the cytotoxicity at 10 µM was 0.0489%. With `CCNC(=O)[C@@H]1C[C@H](n2cc(CC3CCCCC3)nn2)CN1` the cytotoxicity at 10 µM was 1.06%. With `CCCN1CCCC2(CCN(S(=O)(=O)N3CCC(OC)CC3)C2)C1=O` (configuration not stated) the cytotoxicity at 10 µM was 1.48%. For `COCC(=O)N1CCC(Oc2cccc(C)c2)CC1`, the cytotoxicity at 10 µM was -4.25%. Molecule `CC(Cn1ccnc1)NCc1nncn1C1CCCCC1` (configuration not stated) has a cytotoxicity at 10 µM of -4.54%. With `Cc1nc[nH]c1CN1CCCC(CNC(=O)c2ccncn2)C1` (configuration not stated) the cytotoxicity at 10 µM was -0.334%. Work on `CC(C)c1cnc(N2C[C@H](CO)C[C@H](CN3CCOCC3)C2)nc1` yielded a cytotoxicity at 10 µM of -7.45%. With `CCOCCn1nc(C)cc1C(=O)N1C[C@@H](C)[C@](O)(C2CC2)C1` the cytotoxicity at 10 µM was -3.9%. With `Cc1cccc(CN2CCN(C(=O)[C@@H]3CSCN3C)CC2)c1` the cytotoxicity at 10 µM was -8.56%. `CN(C)CC(C)(C)Cn1cnc(-c2ccccc2)c1-c1cccc(O)c1` gave a cytotoxicity at 10 µM of -5.53%. `O=C(NCCCc1ccccn1)c1cn(CCN2CCNCC2)nn1` showed a cytotoxicity at 10 µM of -3.54%. For `CCN1CCN(C[C@@H]2CN(c3ncc(Cl)cc3Cl)C[C@@H]2CO)CC1`, the cytotoxicity at 10 µM was -6%. `O=c1[nH]c(NC2CCCC2)nc2nccc(-c3ccco3)c12` showed a cytotoxicity at 10 µM of 0.74%. Molecule `Cc1ccc(N2CCN(C(=O)COc3ncccn3)CC2)nn1` has a cytotoxicity at 10 µM of -0.233%. For `Cc1ccsc1C(CNC(=O)c1cc(=O)c2ccccc2[nH]1)N(C)C` (configuration not stated), the cytotoxicity at 10 µM was -2.89%. In the case of `COc1ccc(OCc2nc(C(=O)N3CC[C@H](O)[C@@H](O)C3)co2)cc1`, the cytotoxicity at 10 µM is reported as -5.42%. For `CC(C)Oc1ccc(CNC(=O)CCN2C(=O)CCC2=O)cc1F`, the cytotoxicity at 10 µM was -7.27%. Work on `CC(C)c1noc(C(C)N2CCN(CCCN3CCCC3=O)CC2)n1` (configuration not stated) yielded a cytotoxicity at 10 µM of -14.3%. With `Cc1cc(CNc2ccccc2Cl)no1` the cytotoxicity at 10 µM was -7.77%. Molecule `Cc1noc(C)c1C(=O)NCC(c1ccsc1)N(C)C` (configuration not stated) has a cytotoxicity at 10 µM of -14.2%. In the case of `CCOc1c(Br)cc(/C=C/c2ncc(C(=O)O)s2)cc1OC`, the cytotoxicity at 10 µM is reported as -1.26%. With `CC(O)CN1CCC(CNCc2cccc(C(=O)N(C)C)c2)CC1` (configuration not stated) the cytotoxicity at 10 µM was -12.8%. With `Cc1cc(C)n(CC2CN(Cc3noc(C4CC4)n3)CCO2)n1` (configuration not stated) the cytotoxicity at 10 µM was 2.79%. `Cn1cnnc1C1CCCN(C(=O)COc2ccccc2Cl)C1` (configuration not stated) gave a cytotoxicity at 10 µM of -14.2%. With `Cc1cc(CN(C)C(=O)NC2CCC(O)CC2)no1` (configuration not stated) the cytotoxicity at 10 µM was -0.252%. For `Cc1cc(CN(C)C(=O)NC2CCCC2)no1`, the cytotoxicity at 10 µM was -5.85%. Molecule `O=C(Nc1ccccn1)N(CCO)Cc1ccsc1` has a cytotoxicity at 10 µM of 2.12%. With `O=C(CCCOc1ccc(F)cc1)N1CCCC(n2cccn2)C1` (configuration not stated) the cytotoxicity at 10 µM was 4.23%. Molecule `C[C@@H]1CN(Cc2ccccn2)C[C@]12CCN(Cc1cccnc1)C2=O` has a cytotoxicity at 10 µM of -4.54%. Molecule `O=c1ccc2c(n1Cc1ccncc1)CCN(Cc1ccoc1)CC2` has a cytotoxicity at 10 µM of -149%. Molecule `O=C1Nc2ccccc2C12CCN(Cc1ccccn1)CC2` has a cytotoxicity at 10 µM of -3.45%. Work on `Cc1cccc(C(=O)N2C[C@@H]3CCN(C(C)C)C[C@@H]3C2)c1` yielded a cytotoxicity at 10 µM of -2.16%. `Cn1cccc1C(=O)NCc1cn2c(n1)CN(Cc1ccccn1)CC2` showed a cytotoxicity at 10 µM of -115%. With `COc1ccc(-c2n[nH]cc2CNC2CCN(C3CC3)CC2)cc1` the cytotoxicity at 10 µM was 1.75%. Molecule `CCS(=O)(=O)N1C[C@@H]2CN(Cc3ccco3)CCO[C@@H]2C1` has a cytotoxicity at 10 µM of -122%. Work on `Cc1cnc(C(=O)N2CCC3(CCN(Cc4ccccn4)C3=O)C2)cn1` (configuration not stated) yielded a cytotoxicity at 10 µM of -140%. Molecule `CCCN1C[C@@H]2CC[C@H]1CN(Cc1cccc(O)c1)C2` has a cytotoxicity at 10 µM of -122%. For `Cn1cc(-n2cc3nc(N4CCOCC4)[nH]cc-3c2=O)cn1`, the cytotoxicity at 10 µM was 7.36%. Molecule `COCCN1C(=O)[C@@H]2CC[C@H]1CN(c1nccc(C)n1)C2` has a cytotoxicity at 10 µM of 9.73%. Molecule `CS(=O)(=O)CCC(=O)N1C[C@H]2CC[C@@H](C1)N(Cc1ccccc1)C2=O` has a cytotoxicity at 10 µM of -0.0119%.
